Published values collected from several papers.
Protocols differ between the studies behind these lines.
PIK3CG: Phosphatidylinositol 4,5-bisphosphate 3-kinase catalytic subunit gamma isoform (PIK3CG, Homo sapiens, UniProt P48736)
DHODH: Dihydroorotate dehydrogenase (quinone), mitochondrial (DHODH, Homo sapiens, UniProt Q02127)
SHMT2: Serine hydroxymethyltransferase, mitochondrial (SHMT2, Homo sapiens, UniProt P34897)
SCTR: Secretin receptor (SCTR, Homo sapiens, UniProt P47872)

SMILES	target	test	measurement	result
Cc1nc(Nc2ccc3c(c2)/C(=C/c2ccccc2Cl)C(=O)N3)c2ccccc2n1	PIK3CG	enzyme activity, inhibitor, ADP detection	IC50	34.5 nM
CCn1ncc2c([C@](O)(c3ccc(C(F)(F)F)c(Cl)c3)C3CC3)n(C)nc2c1=O	DHODH	enzyme activity, inhibitor	IC50	> 100000 nM
CCCc1cc(C(=O)Nc2ccc(C(C)=O)cc2)c(NC(=O)c2ccccc2)s1	Prostaglandin G/H synthase 2 (PTGS2, Homo sapiens, UniProt P35354)	enzyme activity, inhibitor	IC50	1230 nM
COc1cc2ncnc(N(C)c3ccc4c(c3)/C(=C/c3cccc(Cl)c3)C(=O)N4C)c2cc1OC	PIK3CG	enzyme activity, inhibitor, ADP detection	IC50	118 nM
Cc1noc(C)c1-c1cc(Cl)c(Nc2ccccc2C(=O)O)c(Cl)c1	DHODH	enzyme activity, inhibitor, absorbance	IC50	1400 nM
CN[C@H]1CC[C@@H](c2ccc(Cl)c(Cl)c2)c2ccccc21	SHMT2	binding, MST	Kd	12000 nM
CC1=NN(/C(=N\c2cccnc2)Nc2nnc(C)s2)C(c2ccc(C)cc2)S1 (centres unmarked)	SCTR	cAMP, agonist, TR-FRET	EC50	> 50000 nM
Cc1nc(Nc2ccc3c(c2)CC(=O)N3)c2ccccc2n1	PIK3CG	enzyme activity, inhibitor, ADP detection	IC50	568 nM
CCn1cc(C2CC2)c2c(CN3CCC(C)(F)CC3)n(C)nc2c1=O	DHODH	enzyme activity, inhibitor, absorbance	IC50	> 100000 nM
Cc1ccc(N/C(=N\c2nnc(C(C)(C)C)s2)N2N=C(C(C)(C)C)SC2c2cc(F)c(F)c(F)c2)cc1C (centres unmarked)	SCTR	cAMP, agonist, TR-FRET	EC50	> 50000 nM
NC(=O)c1cccc(C#CCN(CC[C@H](N)C(=O)O)C[C@H]2O[C@@H](n3cnc4c(N)ncnc43)[C@H](O)[C@@H]2O)c1	SHMT2	binding, MST	Kd	66000 nM
Cc1nn(C2CC2)c(=O)c2nn(C)c(Cc3ccc(C(F)(F)F)c(C#N)c3)c12	DHODH	enzyme activity, inhibitor	IC50	30000 nM
CNC[C@H](O)c1cccc(O)c1	Alpha-1D adrenergic receptor (ADRA1D, Homo sapiens, UniProt P25100)	calcium signal, agonist	EC50	17.4 nM
COc1cc2ncnc(Nc3ccc4c(c3)/C(=C/c3ccccc3)C(=O)N4)c2cc1OC	PIK3CG	enzyme activity, inhibitor, ADP detection	IC50	109 nM
CCn1cc(C2CC2)c2c(CN3CCC(F)(F)C(C)(C)C3)n(C)nc2c1=O	DHODH	enzyme activity, inhibitor, absorbance	IC50	> 100000 nM
CC1=NN(/C(=N/c2nnc(C)s2)Nc2ccc(C)c(C)c2)C(c2ccc(F)cc2)S1 (centres unmarked)	SCTR	cAMP, agonist, TR-FRET	EC50	800 nM
COc1cc2ncnc(Nc3ccc4c(c3)/C(=C/c3ccccc3)C(=O)N4C)c2cc1OC	PIK3CG	enzyme activity, inhibitor, ADP detection	IC50	194 nM
